From ChEMBL document CHEMBL1141754, “A labdane diterpene glucoside from the rhizomes of Curcuma mangga” (J Nat Prod, 2005)

Columns and labels:
[1] = Antioxidant activity assessed as inhibition of copper-induced lipid peroxidation by Fe3(CN)6 method at 300 uM; type: functional; design: scale not given: the % may be the effect or the level left
HL-60 = assay: Cytotoxicity against human HL60; type: functional, cell-based
Method in brief: (§1)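 Five human cancer lines: HL-60 (leukemia), HepG2 (liver), MCF-7 (breast), DU-145 (prostate) and NCI-H460 (lung). IC50 given in μM ± SD from three experiments, each run in triplicate.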

HepG2 = assay: Cytotoxicity against human HepG2; type: functional, cell-based; method in brief: as §1
MCF7 = assay: Cytotoxicity against human MCF7; type: functional, cell-based; method in brief: as §1
DU-145 = assay: Cytotoxicity against human DU145; type: functional, cell-based; method in brief: as §1
NCI-H460 = assay: Cytotoxicity against human NCI-H460; type: functional, cell-based; method in brief: as §1

| Compound | Activity [1] [%] | IC50 (HL-60) [µM] | IC50 (HepG2) [µM] | IC50 (MCF7) [µM] | IC50 (DU-145) [µM] | IC50 (NCI-H460) [µM] |
| --- | --- | --- | --- | --- | --- | --- |
| Cc1c(C)c2c(c(C)c1O)CC[C@@](C)(CCC[C@H](C)CCC[C@H](C)CCCC(C)C)O2 | 45.2 | – | – | – | – | – |
| C=C1CC[C@H]2C(C)(C)CCC[C@]2(C)[C@H]1C/C=C(/C=O)CC=O | 5.7 | – | – | – | – | – |
| COc1cc(/C=C/C(=O)CC(=O)/C=C/c2ccc(O)c(OC)c2)ccc1O [CURCUMIN] | 96.5 | 34.2 | 35.5 | 10.4 | 20.6 | 27.6 |
| C=C1CC[C@H]2C(C)(C)CCC[C@]2(C)[C@H]1C[C@@H](O)C1=CC(O)OC1=O (stereo partly specified) [ZERUMIN B] | 16.5 | 7.21 | 25.3 | 0.59 | 11.2 | – |
| CC1(C)[C@@H](O[C@@H]2O[C@H](CO)[C@@H](O)[C@H](O)[C@H]2O)CC[C@]2(C)[C@H]3CC(C4=CCOC4=O)OC(O)[C@H]3CC[C@@H]12 (stereo partly specified) | 0 | – | – | – | – | – |
| O=C(/C=C/C=C/c1ccc(O)cc1)/C=C/c1ccc(O)cc1 | 92.9 | – | – | – | – | – |
| COc1cc(/C=C/C(O)=C/C(=O)/C=C/c2ccc(O)cc2)ccc1O [DEMETHOXYCURCUMIN] | 93.8 | 24.2 | > 50 | 18.5 | 21.7 | 25.7 |
| O=C(/C=C/c1ccc(O)cc1)CC(=O)/C=C/c1ccc(O)cc1 [BISDEMETHOXYCURCUMIN] | 93.3 | 25.1 | > 50 | 33.8 | 30.1 | 88.1 |
| Cc1cc(C(C)(C)C)c(O)c(C(C)(C)C)c1 | 99.9 | – | – | – | – | – |
| O=c1c(O)c(-c2ccc(O)c(O)c2)oc2cc(O)cc(O)c12 | 51.3 | – | – | – | – | – |
| C=C1CC[C@H]2C(C)(C)CCC[C@]2(C)[C@H]1C/C=C(/C=O)CC(OC)OC | 11.5 | – | – | – | – | – |
| COc1cc2ccc(=O)oc2cc1O [SCOPOLETIN] | 94.9 | > 50 | > 50 | > 50 | > 50 | > 50 |
